Columns and labels:
Mus musculus [1] = experiment: In vivo dose required to protect 50% audiogenic seizure prone mice against clonic convulsions; assay type: functional
Outline: (§1)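 Genetically sound-sensitive DBA-derived mice, male or female, 14–28 g, N = 10 per group. Compound given ip 60 min before stimulus at log-spaced doses, generally 1.0 × 10^-5 to 1.0 × 10^-3 mol/kg, with a vehicle control group. After 30 s orientation, a 90 dB, 10–20 kHz tone was given for 30 s. Clonic convulsions were scored. ED50 with 95% confidence limits came from probit analysis.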

[2] = target: Synaptic vesicle glycoprotein 2A (Rattus norvegicus) (UniProt Q02563); experiment: In vitro inhibitory activity against [3H](2S)-2-[4-(3-azidophenyl)-2-oxopyrrolidin-1-yl]butanamide binding to levetiracetam binding site; set-up: concentration or dose not given beside the values; conditions: concentration not given here
Outline: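 Rat cerebral cortex membranes (male Sprague-Dawley, 200–250 g), homogenised in Tris-HCl/sucrose at 4 °C, washed, preincubated 15 min at 37 °C. Binding: 4 °C for 120 min in 50 mmol/L Tris-HCl pH 7.4 with 2 mmol/L MgCl2, 1–2 × 10^-9 mol/L tritiated azidophenyl radioligand, rising test concentrations. Nonspecific binding with 10^-3 mol/L levetiracetam. Rapid filtration, scintillation counting. pIC50 is the mean of two independent determinations.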

[3] = Half life at 10 mg/kg was determined in rat; assay type: ADME, organism-based; set-up: dose 10 mg/kg; conditions: in vivo
[4] = Total clearance at 10 mg/kg was determined in rat; assay type: ADME, organism-based; set-up: dose 10 mg/kg; conditions: in vivo
[5] = Maximum time to achieve peak plasma concentration was determined in rat at 10 mg/kg; assay type: ADME, organism-based; set-up: dose 10 mg/kg
[6] = Oral bioavailability at 10 mg/kg was determined in rat; assay type: ADME, organism-based; conditions: in vivo, read-out: Bioavailabiility
Mus musculus [7] = experiment: In vivo dose required to protect 50% audiogenic seizure prone mice against clonic convulsions; value ranges from 102 to 715; assay type: functional; outline: as §1
Mus musculus [8] = experiment: In vivo dose required to protect 50% audiogenic seizure prone mice against clonic convulsions; value ranges from 143 to 283; assay type: functional; outline: as §1
Mus musculus [9] = experiment: In vivo dose required to protect 50% audiogenic seizure prone mice against clonic convulsions; value ranges from 59 to 281; assay type: functional; outline: as §1
[10] = Oral bioavailability at 1 mg/kg was determined in rat; assay type: ADME, organism-based; conditions: in vivo, read-out: Bioavailabiility
[11] = Maximum time to achieve peak plasma concentration was determined in rat at 1 mg/kg; assay type: ADME, organism-based; set-up: dose 1 mg/kg
[12] = Total clearance at 1 mg/kg was determined in rat; assay type: ADME, organism-based; set-up: dose 1 mg/kg; conditions: in vivo
[13] = Half life at 1 mg/kg was determined in rat; assay type: ADME, organism-based; set-up: dose 1 mg/kg; conditions: in vivo

Synaptic vesicle glycoprotein 2A (Rattus norvegicus), sequence (Q02563 whole entry): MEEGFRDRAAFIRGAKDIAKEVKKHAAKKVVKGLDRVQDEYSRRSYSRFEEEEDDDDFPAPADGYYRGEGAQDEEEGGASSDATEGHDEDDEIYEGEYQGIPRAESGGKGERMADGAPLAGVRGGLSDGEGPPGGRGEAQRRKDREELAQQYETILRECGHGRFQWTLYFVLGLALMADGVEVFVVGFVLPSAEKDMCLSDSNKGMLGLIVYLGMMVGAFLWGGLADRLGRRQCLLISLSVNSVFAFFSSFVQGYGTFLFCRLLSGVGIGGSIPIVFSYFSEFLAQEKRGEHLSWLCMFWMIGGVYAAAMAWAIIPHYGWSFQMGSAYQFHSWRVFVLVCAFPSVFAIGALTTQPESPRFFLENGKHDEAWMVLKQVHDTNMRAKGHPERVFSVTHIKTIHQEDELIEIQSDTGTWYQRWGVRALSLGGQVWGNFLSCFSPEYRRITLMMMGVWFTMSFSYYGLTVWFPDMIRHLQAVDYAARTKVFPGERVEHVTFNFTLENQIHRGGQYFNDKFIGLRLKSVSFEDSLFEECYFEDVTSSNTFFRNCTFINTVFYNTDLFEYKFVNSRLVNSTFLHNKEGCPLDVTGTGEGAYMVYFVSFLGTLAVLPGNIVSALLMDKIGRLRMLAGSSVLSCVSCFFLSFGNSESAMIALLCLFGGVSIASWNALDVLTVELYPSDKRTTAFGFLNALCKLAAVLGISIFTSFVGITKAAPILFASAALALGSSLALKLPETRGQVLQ

Row | SMILES | ED50 (Mus musculus [1]) [µmol/kg] | inhibition [2] [%] | further results
1 | CC(C)C(C(N)=O)N1CCCC1=O (centres undefined) | 890 |  | 
2 | CC[C@@H](C(=N)S)N1CCCC1=O | 1000 | < 20 | 
3 | CCC[C@@H]1CC(=O)N([C@@H](CC)C(N)=O)C1 [BRIVARACETAM] | 14 |  | half-life [3]: 1.7 h; clearance [4]: 4.67 mL/min/kg; Tmax [5]: 0.5 h; bioavailability [6]: 100%
4 | CC[C@@H](C(N)=O)N1C[C@H](CBr)CC1=O | 180 |  | 
5 | CCC(C(N)=O)N1C(=O)CCC1(C)C (single isomer, unassigned) | 1000 |  | 
6 | CC[C@@H](C(=O)NN)N1CCCC1=O | 1000 |  | 
7 | CCCCCC1CCC(=O)N1C(CC)C(N)=O (centres undefined) |  | < 20 | 
8 | CC[C@@H](C(=O)NCc1ccccc1)N1CCCC1=O | 560 | < 30 | 
9 | CC[C@@H](C(N)=O)N1C[C@H](C(=O)OC)CC1=O | 1000 | < 20 | 
10 | CC[C@@H](C(N)=O)N1C[C@H](CO[N+](=O)[O-])CC1=O | 25 |  | 
11 | CCC(C(N)=O)N1CC(Cc2ccccc2)CC1=O (centres undefined) | 1000 |  | 
12 | CC[C@@H](C(N)=O)N1CCC(C)C1=O (some centres undefined) | 1000 |  | 
13 | CC[C@@H](C(N)=O)N1C[C@H](CN=[N+]=[N-])CC1=O | 3.6 |  | 
14 | CC[C@@H](C(=N)N)N1CCCC1=O | 1000 |  | 
15 | C[C@@H](C(N)=O)N1CCCC1=O |  |  | ED50 (Mus musculus [7]): 504 µmol/kg
16 | CCCCCCCCN(C(=O)Cc1ccc(Cl)cc1)C(CC)C(N)=O (centres undefined) | 1000 |  | 
17 | CC[C@@H](C(=O)NO)N1CCCC1=O | 1000 |  | 
18 | CC[C@@H](C(N)=O)N(C)C(C)=O | 1800 |  | 
19 | CC[C@@H](C(N)=O)N1C[C@H](C(N)=O)CC1=O | 1000 | < 20 | 
20 | CCCCC1CC(=O)N(C(CC)C(N)=O)C1 (centres undefined) | 480 |  | 
21 | CC[C@@H](C(N)=O)N1CCC(CO)C1=O (some centres undefined) |  | < 20 | 

Row | SMILES | ED50 (Mus musculus [1]) [µmol/kg] | inhibition [2] [%] | further results
22 | CC[C@@H](C(=O)O)N1CCCC1=O | 3200 | < 20 | 
23 | CCC(C(N)=O)N1C[C@H](CO)CC1=O (some centres undefined) |  | < 20 | 
24 | CC[C@@H](C(N)=O)N1CCC(C)(CC)C1=O (some centres undefined) | 1000 | < 20 | 
25 | CC[C@@H](C(N)=O)N1CC(NC(=O)OC)CC1=O (some centres undefined) | 540 |  | 
26 | CC[C@@H](C(N)=O)N1C[C@H](C)CC1=O | 110 |  | 
27 | CCC(C(N)=O)N1CC(COC)CC1=O (centres undefined) | 400 |  | 
28 | CCCC1(C)CC(=O)N([C@@H](CC)C(N)=O)C1 (some centres undefined) | 400 |  | 
29 | CCC(C(N)=O)N1CC(O)CC1=O (centres undefined) | 1000 | < 20 | 
30 | CC[C@@H](C(=O)Nc1ccccc1)N1CCCC1=O | 560 | < 20 | 
31 | CCCCCCN(CCCCCC)C(=O)[C@H](CC)N1CCCC1=O | 560 | < 20 | 
32 | CC[C@@H](C(N)=O)N1C[C@H](CNS(=O)(=O)c2ccccc2)CC1=O | 1000 | < 20 | 
33 | CCC(C(N)=O)N1CCC(Cc2ccccc2)C1=O (centres undefined) | 320 | < 20 | 
34 | CCC1CC(=O)N([C@@H](CC)C(N)=O)C1 (some centres undefined) | 87 |  | 
35 | CCC[C@H]1CC(=O)N([C@@H](CC)C(N)=O)C1 | 44 |  | 
36 | CC[C@@H](C(N)=O)N1CCCC1=O [LEVETIRACETAM] |  |  | ED50 (Mus musculus [8]): 180 µmol/kg
37 | CC[C@@H](C(N)=O)N1C[C@H](CF)CC1=O | 370 |  | 
38 | CC[C@@H](C(=O)N(C)OC)N1CCCC1=O | 1000 | < 20 | 
39 | CC[C@@H](C(=O)NC)N1CCCC1=O | 1800 |  | 
40 | CC(C)(C)[C@@H](C(N)=O)N1CCCC1=O |  | < 20 | 
41 | CC[C@@H](C(N)=O)N1CC(CC(C)(C)C)CC1=O (some centres undefined) | 1000 |  | 
42 | CCOC(=O)[C@H](CC)N1CCCC1=O |  | < 20 | 

Row | SMILES | ED50 (Mus musculus [1]) [µmol/kg] | inhibition [2] [%] | further results
43 | CCCC1(CCC)CC(=O)N([C@@H](CC)C(N)=O)C1 | 1000 | < 30 | 
44 | CC[C@@H](C(N)=O)N1CC(CC2CC2)CC1=O (some centres undefined) | 33 |  | 
45 | CCC(C(N)=O)N1CC(C(F)(F)F)CC1=O (centres undefined) | 1000 | < 20 | 
46 | CCC[C@@H](C(N)=O)N1CCCC1=O |  |  | ED50 (Mus musculus [9]): 190 µmol/kg
47 | CC(C)(C(N)=O)N1CCCC1=O |  | < 20 | 
48 | CCC(C(N)=O)N1CC(C(C)C)CC1=O (centres undefined) | 360 |  | 
49 | CC[C@@H](C(N)=O)N1C[C@H](CCl)CC1=O | 25 |  | 
50 | CC[C@@H](C(=N)NO)N1CCCC1=O | 1000 | < 20 | 
51 | CCC[C@H](C(N)=O)N1CCCC1=O | 1000 |  | 
52 | NC(=O)CN1CCCC1=O [PIRACETAM] | 10000 |  | 
53 | CC[C@@H](C(=O)N(C)O)N1CCCC1=O | 1000 |  | 
54 | CC[C@@H](C(N)=O)N1C[C@H](CI)CC1=O | 13 |  | bioavailability [10]: 100%; Tmax [11]: 0.8 h; clearance [12]: 4.8 mL/min/kg; half-life [13]: 2 h
55 | CC[C@@H](C(N)=O)N1CC(N)CC1=O (some centres undefined) |  | < 20 | 
56 | CC[C@@H](C(N)=O)N1C[C@H](CSC)CC1=O | 160 |  | 
57 | CC[C@@H](C(N)=O)N1C(=O)CCC1C (some centres undefined) | 1000 |  | 
58 | CC[C@@H](C(N)=O)N1C[C@H](CN2CCCC2)CC1=O | 320 | < 20 | 
59 | CC[C@H](C(N)=O)N1CCCC1=O [LEVITIRACETAM] | 1000 |  | 
60 | NCCCC(C(N)=O)N1CCCC1=O (centres undefined) |  | < 20 | 
61 | CCCN(C(C)=O)C(CC)C(N)=O (centres undefined) |  | < 20 | 
62 | CC[C@@H](C(=O)NOC)N1CCCC1=O | 1000 | < 20 | 
63 | CC[C@@H](C(N)=O)N1C[C@H](C(=O)O)CC1=O | 1000 | < 20 | 

From ChEMBL document CHEMBL1148391, “Discovery of 4-substituted pyrrolidone butanamides as new agents with significant antiepileptic activity” (J Med Chem, 2004)
